In ChEMBL document CHEMBL3627702, “Navigating CYP1A Induction and Arylhydrocarbon Receptor Agonism in Drug Discovery. A Case History with S1P1 Agonists” (J Med Chem, 2015):
One block for each molecule: values may come before it.

Assays:
CYP1A1 [1] = assay: Induction of CYP1A1 mRNA expression in Sprague-Dawley rat hepatic microsomes at 15 mg/kg, po QD for 4 days relative to control; type: ADME, organism-based, Liver; details: read-out: FC
In short: (§1)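 Male CD rats (226–325 g, n = 3) were dosed by oral gavage once daily for 4 days as a 1% w/v aqueous methylcellulose suspension (3–6 mg/mL, 5 mL/kg). At the end of the study, a left lateral liver lobe section was placed in RNALater and homogenised in TRIzol. RNA was purified, DNase-treated and converted to cDNA, and Cyp1a1 was read on low-density TaqMan arrays.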

[2] = Cmax in Sprague-Dawley rat at 15 mg/kg, po QD measured on day 1; type: ADME, organism-based; set-up: dose 15 mg/kg, route oral; details: in vivo
In short: (§2)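 Male CD rats (226−325 g), n = 3, given the compound once daily by oral gavage for 4 days. Vehicle was 1% (w/v) methylcellulose aq suspension at 3−6 mg/mL, dosed at 5 mL/kg (target 15−30 mg/kg). Tail vein blood was taken on days 1 and 4 up to 24 h postdose. Blood was diluted 1:1 with water, extracted by acetonitrile protein precipitation and analysed by LC−MS/MS against calibration standards in diluted blood.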

Rattus norvegicus [3] = assay: Dose normalized AUC in Sprague-Dawley rat at 15 mg/kg, po QD measured on day 1; type: ADME, organism-based; details: in vivo; in short: as §2
[4] = Cmax in Sprague-Dawley rat at 15 mg/kg, po QD measured on day 4; type: ADME, organism-based; set-up: dose 15 mg/kg, route oral; details: in vivo; in short: as §2
Rattus norvegicus [5] = assay: Dose normalized AUC in Sprague-Dawley rat at 15 mg/kg, po QD measured on day 4; type: ADME, organism-based; details: in vivo; in short: as §2
CYP1A2 [6] = assay: Induction of CYP1A2 mRNA expression in Sprague-Dawley rat hepatic microsomes at 15 mg/kg, po QD for 4 days relative to control; type: ADME, organism-based, Liver; details: read-out: FC
[7] = Lipophilicity, log D of the compound at pH 7.4; type: physicochemical; details: buffer
[8] = Dissociation constant, pKa of the compound; type: physicochemical
[9] = AUC in Sprague-Dawley rat at 15 mg/kg, po QD measured on day 1; type: ADME, organism-based; details: in vivo; in short: as §2
[10] = AUC in Sprague-Dawley rat at 15 mg/kg, po QD measured on day 4; type: ADME, organism-based; details: in vivo; in short: as §2
CYP1A1 [11] = assay: Induction of CYP1A1 mRNA expression in rat hepatic microsomes at 30 mg/kg, po QD for 7 days relative to control; type: ADME, organism-based, Liver; details: read-out: FC
In short: (§3)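 Male rats dosed orally once daily for 7 days. Hepatic mRNA measured by Taqman and expressed as fold induction versus control animals.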

CYP1A2 [12] = assay: Induction of CYP1A2 mRNA expression in rat hepatic microsomes at 30 mg/kg, po QD for 7 days relative to control; type: ADME, organism-based, Liver; details: read-out: FC; in short: as §3
CYP1A2 [13] = assay: Induction of CYP1A2 mRNA expression in human hepatocytes at 10 uM relative to control; type: ADME, cell-based, Hepatocyte; details: read-out: FC
CYP1A1 [14] = assay: Induction of CYP1A1 mRNA expression in rat hepatocytes at 10 uM by Taqman analysis relative to control; type: ADME, cell-based, Hepatocyte; details: read-out: FC
CYP1A2 [15] = target: T1, CYP1A2 (Homo sapiens, UniProt P05177); assay: Induction of CYP1A2-mediated 7-ethoxyresorufin O-deethylase activity in human hepatocytes at 5 uM after 10 mins by fluorescence assay relative to control; type: ADME, cell-based, Hepatocyte; details: probe 7-ethoxyresorufin, read-out: FC
T1 sequence (P05177 whole entry): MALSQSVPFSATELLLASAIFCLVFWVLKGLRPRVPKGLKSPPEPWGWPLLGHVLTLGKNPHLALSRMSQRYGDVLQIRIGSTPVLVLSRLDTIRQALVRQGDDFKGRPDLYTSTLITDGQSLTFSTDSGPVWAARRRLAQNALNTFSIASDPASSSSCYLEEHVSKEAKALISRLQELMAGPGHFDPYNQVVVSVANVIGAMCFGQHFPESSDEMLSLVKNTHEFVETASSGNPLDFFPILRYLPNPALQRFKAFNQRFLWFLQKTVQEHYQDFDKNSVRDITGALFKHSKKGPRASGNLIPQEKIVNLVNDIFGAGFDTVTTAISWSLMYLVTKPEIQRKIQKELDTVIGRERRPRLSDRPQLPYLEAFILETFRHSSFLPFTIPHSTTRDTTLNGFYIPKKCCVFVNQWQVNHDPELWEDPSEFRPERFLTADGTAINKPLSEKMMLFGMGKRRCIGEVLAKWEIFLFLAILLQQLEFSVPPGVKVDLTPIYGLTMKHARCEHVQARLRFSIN
In short: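 Human hepatocytes were treated for 48 h (re-dosed at 24 h), washed, then incubated with 0.5 μM ethoxyresorufin in serum-free medium for 10 min at 37 °C. Resorufin fluorescence read at Ex 530/Em 590 nm. Rate in fluorescence units/min expressed as fold over solvent control.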

CYP1A2 [16] = assay: Induction of CYP1A2 mRNA expression in rat hepatocytes at 10 uM by Taqman analysis relative to control; type: ADME, cell-based, Hepatocyte; details: read-out: FC
CYP1A1 [17] = assay: Induction of CYP1A1 mRNA expression in Sprague-Dawley rat hepatic microsomes at 19 mg/kg, po QD for 4 days relative to control; type: ADME, organism-based, Liver; details: read-out: FC; in short: as §1
[18] = Cmax in Sprague-Dawley rat at 19 mg/kg, po QD measured on day 1; type: ADME, organism-based; set-up: dose 19 mg/kg, route oral; details: in vivo; in short: as §2
CYP1A2 [19] = assay: Induction of CYP1A2 mRNA expression in Sprague-Dawley rat hepatic microsomes at 19 mg/kg, po QD for 4 days relative to control; type: ADME, organism-based, Liver; details: read-out: FC
Rattus norvegicus [20] = assay: Dose normalized AUC in Sprague-Dawley rat at 19 mg/kg, po QD measured on day 4; type: ADME, organism-based; details: in vivo; in short: as §2
Rattus norvegicus [21] = assay: Dose normalized AUC in Sprague-Dawley rat at 19 mg/kg, po QD measured on day 1; type: ADME, organism-based; details: in vivo; in short: as §2
[22] = Cmax in Sprague-Dawley rat at 19 mg/kg, po QD measured on day 4; type: ADME, organism-based; set-up: dose 19 mg/kg, route oral; details: in vivo; in short: as §2
[23] = AUC in Sprague-Dawley rat at 19 mg/kg, po QD measured on day 1; type: ADME, organism-based; details: in vivo; in short: as §2
[24] = AUC in Sprague-Dawley rat at 19 mg/kg, po QD measured on day 4; type: ADME, organism-based; details: in vivo; in short: as §2

- fold induction at 96 h (CYP1A1 [1]): 275
- Cmax [2]: 0.55 µg/mL
- AUC/dose (Rattus norvegicus [3]): 36 kg·min/L
- Cmax [4]: 0.67 µg/mL
- AUC/dose (Rattus norvegicus [5]): 46 kg·min/L
- fold induction at 96 h (CYP1A2 [6]): 1.9
- logD [7]: 2.64
- pKa [8]: 8.2
- AUC [9]: 9.1 µg·h/mL
- AUC [10]: 11.5 µg·h/mL
SMILES: Cc1c(-c2noc(-c3ccc(OC(C)C)c(C#N)c3)n2)ccc2c1CCN(C(CO)CO)CC2

- fold induction at 168 h (CYP1A1 [11]): 3
- fold induction at 168 h (CYP1A2 [12]): 1
- fold induction at 10 µM (CYP1A2 [13]): 0.2
- fold induction at 10 µM (CYP1A1 [14]): < 1
- fold induction at 10 min, 5 µM (CYP1A2 [15]): 1.1
- fold induction at 10 µM (CYP1A2 [16]): < 1
SMILES: Cc1c(-c2noc(-c3ccc(OC(C)C)c(C#N)c3)n2)ccc2c1CCN(CCC(=O)O)C2

- fold induction at 96 h (CYP1A1 [17]): 126
- Cmax [18]: 1.29 µg/mL
- fold induction at 96 h (CYP1A2 [19]): 1.7
- AUC/dose (Rattus norvegicus [20]): 83 kg·min/L
- AUC/dose (Rattus norvegicus [21]): 65 kg·min/L
- Cmax [22]: 1.53 µg/mL
- AUC [23]: 20.8 µg·h/mL
- logD [7]: 2.36
- AUC [24]: 26 µg·h/mL
- pKa [8]: 8.4
SMILES: Cc1c(-c2noc(-c3ccc(OC(C)C)c(C#N)c3)n2)ccc2c1CCN(C[C@@H](O)CO)CC2
